Measurements taken from ChEMBL document CHEMBL1146062, “Synthesis of 3-benzyl-2-substituted quinoxalines as novel monoamine oxidase A inhibitors” (Bioorg Med Chem Lett, 2006).

Assays:
[1] = biological target: T1, Amine oxidase [flavin-containing] A (Rattus norvegicus, UniProt P21396); assay: Inhibition of rat liver mitochondria MAOA at 100 uM
T1 sequence (P21396 whole entry): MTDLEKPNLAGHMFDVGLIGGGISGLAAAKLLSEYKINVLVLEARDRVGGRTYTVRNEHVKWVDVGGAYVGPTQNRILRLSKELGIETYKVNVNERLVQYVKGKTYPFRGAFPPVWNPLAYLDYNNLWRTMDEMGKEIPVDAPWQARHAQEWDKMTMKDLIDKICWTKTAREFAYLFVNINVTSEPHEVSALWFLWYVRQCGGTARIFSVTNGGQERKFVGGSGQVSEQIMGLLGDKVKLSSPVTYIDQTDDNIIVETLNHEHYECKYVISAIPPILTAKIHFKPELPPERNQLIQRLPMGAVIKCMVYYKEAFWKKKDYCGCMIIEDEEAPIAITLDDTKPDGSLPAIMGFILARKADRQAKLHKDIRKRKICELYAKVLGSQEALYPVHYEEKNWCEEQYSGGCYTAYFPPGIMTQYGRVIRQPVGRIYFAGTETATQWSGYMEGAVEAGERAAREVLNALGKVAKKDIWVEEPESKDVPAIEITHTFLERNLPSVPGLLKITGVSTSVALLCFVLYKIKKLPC
Summary of the method: (§1)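 MAO-A activity was measured in rat liver mitochondria with serotonin (5HT) as substrate. Test compounds were used at a final concentration of 1 × 10^-4 M, and inhibition was determined.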

[2] = biological target: T1, Amine oxidase [flavin-containing] A; assay: Inhibition of rat liver mitochondria MAOA; summary of the method: as §1
[3] = biological target: T2, Amine oxidase [flavin-containing] B (Rattus norvegicus, UniProt P19643); assay: Inhibition of rat liver mitochondria MAOB
T2 sequence (P19643 whole entry): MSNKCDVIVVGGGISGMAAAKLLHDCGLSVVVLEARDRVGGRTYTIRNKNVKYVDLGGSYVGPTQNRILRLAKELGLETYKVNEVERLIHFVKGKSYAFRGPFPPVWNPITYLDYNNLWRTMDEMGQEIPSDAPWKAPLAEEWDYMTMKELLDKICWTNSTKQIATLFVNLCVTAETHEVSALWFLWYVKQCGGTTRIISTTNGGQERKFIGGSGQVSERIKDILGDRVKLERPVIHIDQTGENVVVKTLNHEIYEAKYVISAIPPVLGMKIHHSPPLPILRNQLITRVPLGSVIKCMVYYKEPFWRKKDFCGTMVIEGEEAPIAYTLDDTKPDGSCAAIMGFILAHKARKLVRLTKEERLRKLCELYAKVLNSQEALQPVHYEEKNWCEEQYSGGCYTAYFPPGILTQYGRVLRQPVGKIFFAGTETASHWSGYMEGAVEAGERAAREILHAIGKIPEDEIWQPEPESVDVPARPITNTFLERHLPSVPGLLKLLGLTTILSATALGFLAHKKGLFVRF

[4] = system: Mus musculus; assay: Toxicity in mouse upto 250 mg/kg, po; type: organism-based; set-up: dose 250 mg/kg, route oral; conditions: in vivo
Summary of the method: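 Acute oral toxicity was assessed in male mice. Tolerability and mortality were recorded at doses up to […].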

[5] = system: Mus musculus; assay: Toxicity in mouse upto 125 mg/kg administered by parenteral route; type: organism-based; set-up: dose 125 mg/kg; conditions: in vivo

inhibition at 100 µM [1]	IC50 [2]	IC50 [3]	Compound	Activity [4]	Activity [5]
40%	0.073 µM	960 µM	Clc1cc2nc(Cc3ccccc3)c(NCCN3CCOCC3)nc2cc1Cl	Non-toxic	Non-toxic
40.9%	0.092 µM	790 µM	CNCCNc1nc2ccccc2nc1Cc1ccccc1	Non-toxic	Non-toxic
50.5%	0.0017 µM	360 µM	Clc1ccc(Cc2nc3ccccc3nc2NCCN2CCOCC2)cc1	Non-toxic	Non-toxic
42%	0.0076 µM	74 µM	NNc1nc2cc(Cl)c(Cl)cc2nc1Cc1ccccc1	Non-toxic	Non-toxic

Second part, the molecule before the results:

Compound	inhibition at 100 µM [1]	IC50 [2]	IC50 [3]	Activity [4]	Activity [5]
OCCNc1nc2ccccc2nc1Cc1ccccc1	46%	0.0037 µM	86 µM	Non-toxic	Non-toxic
c1ccc(Cc2nc3ccccc3nc2NCCN2CCOCC2)cc1	46.1%	0.0013 µM	840 µM	Non-toxic	Non-toxic
NNc1nc2ccccc2nc1Cc1ccccc1	54.1%	0.0088 µM	840 µM	Non-toxic	Non-toxic
NNc1nc2ccccc2nc1Cc1ccc(Cl)cc1	49.5%	0.0021 µM	570 µM	Non-toxic	Non-toxic
